Key:
PANC-1 [1] = test: Induction of apoptosis in human PANC-1 cells assessed as necrotic cells at […] incubated for 24 hrs by Annexin V-FITC/PI staining based flow cytometric analysis (reference value: 3.9%); type: functional
Summary of the method: (§1)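 PANC-1 seeded at 2 × 10^5 cells/well, grown 24 h, then treated 24 h. PI added just before flow cytometry. Quadrant percentages given as mean ± SD of three experiments. Untreated control.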

[2] = Toxicity in Balb/c mouse assessed as abnormal gait with rolling at 50 to 100 mg/kg, ip measured upto 24 hrs by Irwin test; type: organism-based; conditions: in vivo, dose 50-100 mg/kg
Summary of the method: (§2)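 Irwin primary observation in female Balb/c mice aged 7–8 weeks, 3 per group. Single i.p. doses of 0.01, 0.1, 1, 5, 10, 50 and 100 mg kg−1 in 0.2% HPMC in saline; vehicle controls observed in parallel, non-blind. Standardized grid including rectal temperature and pupil diameter scored at 15, 30, 60, 120 and 180 min and 24 h, with continuous watch over 0–15 min.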

[3] = Toxicity in Balb/c mouse assessed as decrease in activity at 50 to 100 mg/kg, ip measured upto 24 hrs by Irwin test; type: organism-based; conditions: in vivo, dose 50-100 mg/kg; summary of the method: as §2
PANC-1 [4] = test: Induction of apoptosis in human PANC-1 cells assessed as early apoptotic cells at 0.94 uM incubated for 24 hrs by Annexin V-FITC/PI staining based flow cytometric analysis (reference value: 5.2%); type: functional; summary of the method: as §1
[5] = Selectivity index, ratio of IC50 for cytotoxicity against human BJ cells to IC50 for cytotoxicity against human PANC-1; type: toxicity, cell-based; conditions: BJ cells and PANC-1 cells, read-out: Ratio IC50
Summary of the method: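 Selectivity index: BJ fibroblast IC50 over PANC-1 IC50, both from the 72 h MTT assay with 24 h pre-seeding (10 000 and 4000 cells/well). IC50 from three independent experiments.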

PANC-1 [6] = test: Induction of cell cycle arrest in human PANC-1 cells assessed as decrease in S phase cells at 1.88 uM incubated for 24 hrs by PI staining based flow cytometric analysis (Rvb= 19.8 %); type: functional; design: scale not given: the % may be the effect or the level left
PANC-1 [7] = test: Inhibition of cell migration in human PANC-1 cells incubated upto 72 hrs by scratch wound healing assay; type: functional, cell-based; conditions: dose 0.47-2.82 µM
Summary of the method: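 Confluent PANC-1 monolayers (4000 cells/well seeded, 24 h) were scratched with a P200 tip and washed with PBS. Medium with compound or 0.5% DMSO control was added. Wound area imaged by high-content microscopy at 0, 24, 48 and 72 h.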

PANC-1 [8] = test: Induction of apoptosis in human PANC-1 cells assessed as late apoptotic cells at […] incubated for 24 hrs by Annexin V-FITC/PI staining based flow cytometric analysis (reference value: 1.1%); type: functional; summary of the method: as §1
[9] = Toxicity in Balb/c mouse assessed as loss of traction indication of muscle weakness at 50 to 100 mg/kg, ip measured upto 24 hrs by Irwin test; type: organism-based; conditions: in vivo, dose 50-100 mg/kg; summary of the method: as §2
NCI-H2170 = test: Cytotoxicity against human NCI-H2170 cells assessed as inhibition of cell growth incubated for 72 hrs by MTT assay; type: functional, cell-based; conditions: NCI-H2170, 72 h
Summary of the method: (§3)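 Cells seeded per well (HT-29 4500, PANC-1 4000, SK-MEL-28 3200, A375 1200, A549 2500, H2170 and BJ 10 000) and left 24 h. They were then exposed to increasing concentrations for 72 h and incubated 1 h with MTT 0.5 mg mL−1. Formazan was dissolved in DMSO and absorbance read at 550 nm. IC50 from three independent experiments. Final DMSO ≤0.5%.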

A-375 = test: Cytotoxicity against human A-375 cells assessed as inhibition of cell growth incubated for 72 hrs by MTT assay; type: functional, cell-based; conditions: A-375, 72 h; summary of the method: as §3
PANC-1 [10] = test: Induction of apoptosis in human PANC-1 cells assessed as necrotic cells at 2.82 uM incubated for 24 hrs by Annexin V-FITC/PI staining based flow cytometric analysis (reference value: 3.9%); type: functional; summary of the method: as §1
PANC-1 [11] = test: Induction of apoptosis in human PANC-1 cells assessed as early apoptotic cells at 2.82 uM incubated for 24 hrs by Annexin V-FITC/PI staining based flow cytometric analysis (reference value: 5.2%); type: functional; summary of the method: as §1
[12] = Toxicity in Balb/c mouse assessed as transient observation of sole sign at 0.01 to 10 mg/kg, ip measured upto 24 hrs by Irwin test; type: organism-based; conditions: in vivo, dose 0.01-10 mg/kg; summary of the method: as §2
PANC-1 [13] = test: Synergistic cytotoxicity against human PANC-1 cells assessed as combination index at 0.12 uM incubated for 72 hrs in the presence of 6 uM gemcitabine by MTT assay; type: functional
PANC-1 [14] = test: Synergistic cytotoxicity against human PANC-1 cells assessed as combination index at 0.24 uM incubated for 72 hrs in the presence of 12 uM gemcitabine by MTT assay; type: functional
HT-29 = test: Cytotoxicity against human HT-29 cells assessed as inhibition of cell growth incubated for 72 hrs by MTT assay; type: functional, cell-based; conditions: HT-29, 72 h; summary of the method: as §3
PANC-1 [15] = test: Synergistic cytotoxicity against human PANC-1 cells assessed as combination index at 1.88 uM incubated for 72 hrs in the presence of 94 uM gemcitabine by MTT assay; type: functional

**Q.** Which Activity (PANC-1 [1]) does the source give for `CCOC(=O)[C@]12CCC(C)(C)C[C@H]1C1=CC[C@@H]3[C@@]4(C)C(C=O)=C[C@@](C)(CO)[C@@H]4CC[C@@]3(C)[C@]1(C)CC2` here?
**A.** 2.3%

**Q.** What about the Activity [2] of the same compound?
**A.** Toxic

**Q.** And the Activity [3]?
**A.** Toxic

**Q.** And the Activity (PANC-1 [4])?
**A.** 5.7%

**Q.** And the selectivity ratio [5]?
**A.** 6.5

**Q.** And the Activity (PANC-1 [6])?
**A.** 3.7%

**Q.** What about the inhibition (PANC-1 [7]) of the same compound?
**A.** Dose-Dependent Effect

**Q.** What about the Activity (PANC-1 [8]) of the same compound?
**A.** 1.1%

**Q.** What about the Activity [9] of the same compound?
**A.** Toxic

**Q.** What about the IC50 (NCI-H2170) of the same compound?
**A.** 1330 nM

**Q.** And the IC50 (A-375)?
**A.** 580 nM

**Q.** What about the Activity (PANC-1 [10]) of the same compound?
**A.** 2%

**Q.** And the Activity (PANC-1 [11])?
**A.** 9.9%

**Q.** What about the Activity [12] of the same compound?
**A.** Non-Toxic

**Q.** And the CI (PANC-1 [13])?
**A.** 0.93

**Q.** What about the CI (PANC-1 [14]) of the same compound?
**A.** 0.75

**Q.** What about the IC50 (HT-29) of the same compound?
**A.** 510 nM

**Q.** And the CI (PANC-1 [15])?
**A.** 0.79

From ChEMBL document CHEMBL5230168, “Design, synthesis, and biological evaluation of new arjunolic acid derivatives as anticancer agents” (RSC Med Chem, 2023)
